# Published values pooled from the literature.
# Each line is one published result; the experiments were not run side by side.
# Sample: plasma
Structure (SMILES),host,route,dose,setting,half-life [h]
CC(C)[C@](O)(c1ccc2cc(OC(F)F)c(OC(F)F)cc2c1)c1c[nH]nn1,female human,oral,750 mg,single dose,6.8
CC(C)(O)c1ccccc1-c1ccc2[nH]c(/C=C/c3ccc(C(F)(F)F)cc3)nc2c1,male human,oral,225 mg,"single dose, fasted, healthy volunteers",85.9
COc1cc(C(=O)NC2CCN(C)CC2)c(F)cc1Nc1ncc(C(F)(F)F)c(Oc2cccc3c2C(=O)N(C)C3)n1,human,oral,50 mg,"multiple doses, once daily, patients",21.5
CC(C)n1cc(C#N)c2cc(-n3cc(C(=O)O)cn3)ccc21,male human,oral,600 mg,"single dose, fasted, healthy volunteers",11.9
CS(=O)(=O)CCC#N,human,oral,1000 mg,"multiple doses, once daily",24.7
CCNCCCNC/C=C\CNCCCNCC,human,intravenous,150 mg,"patients, infusion",0.2
COCCOc1cnc2ccn([C@H](C)c3nnc4c(F)cc(-c5cnn(C)c5)cn34)c(=O)c2c1,human,oral,150 mg,"multiple doses, once daily, patients",9.9
c1cnc2ccc(Nc3nc(NC4CC4)c4nc[nH]c4n3)cc2c1,human,oral,200 mg/m²,patients,2.1
CO[C@@H]1[C@H](OC(=O)N2CC(CCN3CCOCC3)C2)CC[C@]2(CO2)[C@H]1[C@@]1(C)O[C@@H]1CC=C(C)C,human,subcutaneous,1.2 mg,"single dose, healthy volunteers",0.72
CO[C@H]1/C=C\C=C(/C)C(=O)NC2=CC(=O)C(NCCN(C)C)=C(C[C@@H](C)C[C@H](OC)[C@H](O)[C@@H](C)/C=C(\C)[C@@H]1OC(N)=O)C2=O,human,intravenous,,"patients, infusion",22.3
COc1ccc([C@@H]2CN(C(=O)[C@@H](O)CO)C[C@@]2(C)[C@@H](C)O)cc1OC1CN(c2ccc(C)cn2)C1,human,oral,5 mg,"single dose, healthy volunteers",11.9
CO[C@H]1CC[C@H](N2C(=O)CNc3ncc(-c4ccc(C(C)(C)O)nc4)nc32)CC1,human,oral,30 mg,patients,5.57
CC(C)(Sc1ccncc1-c1ccc(C#N)c2ccccc12)C(=O)O,male human,oral,40 mg,"single dose, fasted, healthy volunteers",9.51
C[C@@H](Nc1cc(F)cc(F)c1)c1cc(C(=O)N(C)C)cc2c(=O)cc(N3CCOCC3)oc12,human,oral,120 mg,"single dose, patients",3.33
Cn1cc(-c2ccc(S(=O)(=O)[C@@H]3C[C@@H](C(=O)NC4(C#N)CC4)N(C(=O)C4(C(F)(F)F)CC4)C3)c(C(F)(F)F)c2)cn1,human,oral,3 mg,"single dose, fasted, healthy volunteers",5.69
